In the library only some 1.9% were active in any assay of this set; here they are far more common.
TAG inh = inhibitors of triacylglycerol accumulation, primary screen, cell-based, uHTS, fluorescence, H9c2; 230,000 compounds, 0.66% hits; AID 651582, 2012; H9c2 cells, Nile Red lipid (TAG) fluorescence; cells loaded with 200 µM oleic acid; inhibition, % at 12.5 µM;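 active = pattern-corrected inhibition of lipid staining of at least 50% with the nuclear-stain viability signal not falling by more than 50%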;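 note: 0% = DMSO wells and 100% = triacsin C control wells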
aSyn 5UTR inh = MLPCN primary screen, SNCA 5' untranslated region. 300,000 compounds, 0.82% hits. alpha-synuclein 5'UTR reporter, inhibitor activity. inhibition, % (tested at 7.5 µM); in the data active = inhibition above about 60%;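 note: H4 neuroglioblastoma cells stably carrying SNCA 5'UTR luciferase fusion; 0% = DMSO wells and 100% = positive control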
Jurkat NFkB inh = inhibitors of induced NF-kB luciferase reporter, primary screen, TCR NF-kB activation inhibitor project, cell-based, luminescence, uHTS | Jurkat, PMA/ionomycin-induced NF-kB luciferase reporter | inhibition, % at 4 µM | 330,000 compounds, 0.53% hits; in the data active = inhibition above about 50%
Hep lipid drop = inhibitors of hepatocyte lipid droplet formation, primary screen, imaging, high-throughput imaging, BODIPY stain; AML12 mouse hepatocytes, oleate lipid droplets; inhibition, % at 6.5 µM; 240,000 compounds, 0.4% hits;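 active = lipid droplet intensity inhibited by at least 50%, with more than 500 cells counted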
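Test system: AML12 hepatocytes (mouse); reagent: oleate loading, 100 µM; dosing: one dose, 6.5 µM compound; incubation: overnight exposure; signal: fluorescence imaging, 20x objective, two fields per well; read-out basis: % inhibition of corrected integrated BODIPY droplet signal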
697 NFkB inh = inhibitors of PMA/ionomycin-induced NF-kB reporter, 697 cells, primary screen, B-cell NF-kB inhibitor project, cell-based, luminescence, uHTS; 697 B-cell NF-kB luciferase reporter, 16 h; inhibition, % at 4 µM; 330,000 compounds, 0.33% hits; in the data active = inhibition above about 35%
APP transl inh = inhibitors of APP translation via 5'UTR reporter, primary screen, APP 5'UTR luciferase, SH-SY5Y cells; SH-SY5Y APP 5'UTR-luciferase reporter, luminescence; 190,000 compounds, 0.82% hits; inhibition, % at 2 µM; AID 1285, 2008;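 active = inhibition above a set limit, derived from the sample mean plus 3 SD, cut at about 45% in these data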
Jurkat NFkB conf = PMA/ionomycin-induced NF-kB reporter inhibitors, Jurkat retest, confirmation, T-cell NF-kB inhibitor project, cell-based, luminescence, single concentration; shares compounds with Jurkat NFkB inh; Jurkat NF-kB luciferase, 16 h; inhibition, % at 4 µM; 2,700 compounds, 27% hits;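 active = inhibition reaching about 45% at 4 µM in either replicate, limit read from the data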;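 note: plate controls were PMA/ionomycin stimulated DMSO wells for no effect and unstimulated DMSO wells for full effect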
Starred values were filed as active, the others as inactive; ? = inconclusive; nt = not tested or not shown.

SMILES	TAG inh	aSyn 5UTR inh	Jurkat NFkB inh	Hep lipid drop	697 NFkB inh	APP transl inh	Jurkat NFkB conf
CN(CC1CCCO1)S(=O)(=O)c1ccc(C(=O)Nc2nnc(-c3ccccc3)o2)cc1 (stereo unspecified)	2	48	11	5	-21	nt	nt
CCn1c(SCC(=O)NNC(=O)Cc2ccccc2)nnc1-c1ccncc1	nt	1	9	-5	5	-9	nt
N[C@@H](Cc1ccccc1)c1nnc(SC/C=C/c2ccccc2)o1	-7	-12	-16	25	-13	nt	nt
CCCCC#Cc1ccc2c(c1)COc1c3ccccc3nn1-2	nt	-53	-140	nt	-228	nt	nt
Cn1c(=O)c2c(O)c(C=Nc3ccc(F)cc3)c(=O)n(C)c2n(C)c1=O	nt	11	1	-5	-18	nt	nt
COc1ccccc1NC(=S)Nc1ccc2cn[nH]c2c1	-14	-101	-26	12	-46	-20	nt
O=C(CCN1C(=O)c2ccccc2C1=O)Oc1ccc2ccccc2c1	7	-3	-12	nt	12	-3	nt
CC(=O)O[C@H]1C(=O)[C@@]2(C)[C@H]([C@H](OC(=O)c3ccccc3)[C@]3(O)C[C@H](OC(=O)[C@H](O)C(NC(=O)c4ccccc4)c4ccccc4)C(C)=C1C3(C)C)[C@]1(OC(C)=O)CO[C@@H]1C[C@@H]2O (stereo partly specified)	62	72*	59*	-57	-27	nt	60*
COc1ccc(-c2nnc(NC(=O)c3ccccc3[N+](=O)[O-])s2)c(OC)c1	-13	-15	1	6	6	nt	nt
COc1ccc([N+](=O)[O-])cc1Nc1c2ccccc2nc2ccccc12	47	77*	59*	-129	-37	nt	41
COC(=O)CSc1nc2cc(C)cc(C)c2cc1C#N	20	-180	-61	nt	15	-9	nt
CCN(CC(=O)Nc1c(F)cccc1F)C(=O)CCNC(=O)c1ccco1	10	nt	2	nt	15	nt	nt
N#Cc1ccc(N2CCN(C(=O)c3cccc(F)c3)CC2)c(F)c1	-24	15	9	22	-1	4	nt
O=C(NCc1cccnc1)c1ccc(COc2ccccc2Cl)o1	1	16	56*	14	-7	-20	8
CCCc1ccc(C(O)c2ncc(-c3ccccc3)[nH]2)cc1 (stereo unspecified)	-11	nt	nt	nt	nt	nt	nt
COC(=O)NC1(C(F)(F)F)C(=O)Nc2c1c(=O)n(C)c(=O)n2C (stereo unspecified)	-47	12	8	23	17	-2	nt
CCOc1ccccc1NS(=O)(=O)c1ccc(-c2cnc(C3CC3)o2)cc1	nt	20	55*	?	-81	nt	58*
CCCCn1c(N)c(N(CC(C)C)C(=O)C2CCN(S(=O)(=O)c3ccc(OCC)cc3)CC2)c(=O)[nH]c1=O	9	14	5	nt	8	nt	nt
CCCCCCCNC(=O)C1(CC2CC(c3ccc(Cl)cc3)=NO2)CCN(C(=O)OC(C)(C)C)CC1 (stereo unspecified)	5	-4	-2	12	-11	nt	nt
CC(C)(C)OC(=O)N(CCc1ccccc1)Cc1ccccc1OCc1ccc(NC(=O)C2CCCC2)cc1	17	nt	nt	nt	nt	nt	nt
Cc1ccc(C)c(N2CCN(C(=O)CCc3nc(-c4ccc(Br)cc4)no3)CC2)c1	-25	nt	nt	nt	-37	nt	nt
COc1cc(-c2noc(C)c2-c2ccc3[nH]ccc3c2)cc(OC)c1OC	41	-11	65*	nt	-8	nt	51*
O=C(N/N=C/c1ccccn1)c1cc(-c2ccc(Br)cc2)nc2ccccc12	43	20	54*	-52	-63	nt	19
NC(N)=Nc1nc(C2COc3ccccc3O2)cs1 (stereo unspecified)	1	-64	-167	-2	-239	-166	-87
N#Cc1ccc(CSc2nnc(-c3c[nH]c4ccccc34)n2-c2ccccc2)cc1	-2	24	-10	-6	-11	12	nt
SMILES	TAG inh	aSyn 5UTR inh	Jurkat NFkB inh	Hep lipid drop	697 NFkB inh	APP transl inh	Jurkat NFkB conf
CN(C(=O)c1cccc(NC(=O)Cc2cccc(NC(=O)C3CCCN(C(=O)CCc4ccccc4)C3)c2)c1)C1CCC1 (stereo unspecified)	15	nt	nt	nt	nt	nt	nt
O=C(O)c1ccccc1C(=O)OCc1c(-c2ccccc2)ncc2ccccc12	nt	nt	3	nt	26	nt	nt
Cc1cc(C(=O)CN2C(=O)c3ccccc3S2(=O)=O)c(C)n1C(C)C	-3	nt	55*	nt	10	nt	19
Cc1ccc(-n2nc3ccc(N)cc3n2)cc1	13	23	-106	16	-80	-7	nt
Cc1cccc(C(=O)N2CCCC(N3CCN(Cc4ccc5c(c4)OCO5)CC3)C2)n1 (stereo unspecified)	11	-1	-18	2	-21	nt	nt
CCc1cc2c(=O)c(-c3nc4ccccc4n3C)c(C)oc2c(CN2CCN(C)CC2)c1O	nt	19	15	-10	-3	-24	nt
Cc1[nH]c2ccccc2c1C(=O)C(C)OC(=O)c1ccccc1NCCO (stereo unspecified)	2	5	18	nt	-17	nt	nt
COC(=O)c1sccc1NC(=O)COc1ccc(Cl)cc1Cl	nt	-162	-10	-76	-11	-54	nt
COc1ccccc1C(=O)Nc1ccc(N2CCCCC2)cc1	-16	-66	-165	14	-198	-168	-55
Nc1ncn(C2O[C@H](CO)[C@@H](O)[C@H]2O)c(=O)n1 (stereo partly specified)	nt	nt	82*	nt	-145	nt	90*
O=S1(=O)C=CC(Nc2cccc(Cl)c2)C1 (stereo unspecified)	nt	-18	50*	-13	12	-9	18
COc1ccc(C2=NOC(Cn3nc(-c4ccccc4)cc3C(=O)NCc3cccs3)C2)cc1 (stereo unspecified)	15	nt	-18	nt	-2	nt	nt
CCCCCc1ccnc(CC(=O)c2ccc(OC)cc2)c1	-25	nt	nt	nt	nt	nt	nt
COc1ccc(OC)c2sc(N3CCc4ccccc4C3)nc12	7	15	2	-3	5	-4	nt
NC(=O)CC(NC(=O)Cc1ccc(Br)cc1)c1ccc(NCC2CC2)c([N+](=O)[O-])c1 (stereo unspecified)	13	17	51*	21	8	nt	24
C[N+]1=C(/C=C/Nc2ccccc2Cl)C(C)(C)c2ccccc21	nt	-18	13	-27	-27	1	nt
Cc1onc(-c2ccccc2)c1C(=O)NNC(=O)c1ccccc1Br	8	nt	4	nt	-11	nt	nt
CC(C)c1ccc2nc(NC(=O)C3CC3)sc2c1	14	13	-159	0	-154	nt	-86
CNC(=S)Nc1cccc(S(=O)(=O)NC2=NCCC2)c1	8	1	6	0	3	0	nt
CCOC(=O)c1sc2nc(-c3cccnc3)ccc2c1N	14	-150	-182	15	-147	-156	-69

Screens as filed in PubChem BioAssay.
